Consider nine compounds from ChEMBL document CHEMBL1275439, “Acquisition of a plasmid-borne blaOXA-58 gene with an upstream IS1008 insertion conferring a high level of carbapenem resistance to Acinetobacter baumannii” (2008).

In brackets after ≈: the same amount, converted by molar mass.

Holding throughout (assay type): functional
The test system of test [1] is Acinetobacter baumannii. In words: Antimicrobial activity against Acinetobacter baumannii TVICU53 by broth dilution test. Put shortly:
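MICs by broth dilution on automated susceptibility plates, or by agar dilution, read and interpreted per CLSI guidelines; carbapenem MICs confirmed by Etest. Clinical isolate tested against a panel of aminoglycosides, β-lactams, β-lactam/inhibitor combinations, carbapenems, ciprofloxacin, chloramphenicol and trimethoprim-sulfamethoxazole. E. coli ATCC 25922 and P. aeruginosa ATCC 27853 run as quality controls. All tests done in duplicate.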
(In general: Broth dilution looks for growth in wells or tubes with falling amounts of substance.)

In test [2] the test system is Acinetobacter baumannii. In words: Antimicrobial activity against Acinetobacter baumannii ATCC 15151T containing plasmid harboring OXA-58-3 by broth dilution test. A digest of the protocol:
(§1)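 Recombinant plasmids were electroporated (2.5 kV, 25 µF) into electrocompetent cells harvested at exponential phase (OD600 0.5–0.7). Cells were recovered in SOC broth at 37°C for 1 h and selected on antibiotics. MICs were then read by Sensititre broth dilution or agar dilution per CLSI, with carbapenems confirmed by Etest. Tests were run in duplicate with ATCC 25922/27853 controls.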

The subject of test [3] is Escherichia coli. Kind of test: Antimicrobial activity against Escherichia coli DH5alpha harboring plasmid containing OXA-58-3 by broth dilution test.
The subject of test [4] is Acinetobacter baumannii. In words: Antimicrobial activity against Acinetobacter baumannii Ab290 harboring TVICU53 plasmid by broth dilution test. A digest of the protocol: as §1
Test [5] concerns Acinetobacter baumannii. Kind of test: Antimicrobial activity against Acinetobacter baumannii Ab290 containing plasmid harboring OXA-58-3 by broth dilution test. Put shortly: as §1
The test system of test [6] is Escherichia coli. In words: Antimicrobial activity against Escherichia coli DH5alpha by broth dilution test.
Test [7] has as its system Acinetobacter baumannii. Kind of test: Antimicrobial activity against Acinetobacter baumannii ATCC 15151T by broth dilution test. Put shortly: (§2)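 MICs determined by broth dilution on automated Sensititre susceptibility plates or by agar dilution, interpreted per CLSI guidelines. Carbapenem MICs confirmed by Etest. E. coli ATCC 25922 and P. aeruginosa ATCC 27853 served as quality-control strains. All tests done in duplicate.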

Test [8] has as its system Acinetobacter baumannii. Kind of test: Antimicrobial activity against Acinetobacter baumannii Ab290 by broth dilution test. Put shortly:
as §2

In test [9] the test system is Acinetobacter baumannii. Kind of test: Antimicrobial activity against Acinetobacter baumannii Ab290 containing plasmid harboring OXA-58-4 by broth dilution test. Put shortly: as §1
Test [10] concerns Escherichia coli. In words: Antimicrobial activity against Escherichia coli DH5alpha harboring plasmid containing OXA-58-4 by broth dilution test.

For the compound `C[C@H]1[C@H](NC(=O)/C(=N\OC(C)(C)C(=O)O)c2csc(N)n2)C(=O)N1S(=O)(=O)O` [AZTREONAM], the MIC (as a rule, the lowest concentration found to suppress growth) against Acinetobacter baumannii [1] is 64 µg/mL (≈ 147 µM); in the test with Acinetobacter baumannii [2], 128 µg/mL (≈ 294 µM); in the test with Escherichia coli [3], below 0.12 µg/mL; in the test with Acinetobacter baumannii [4] it was 16 µg/mL (≈ 36.7 µM); against Acinetobacter baumannii [5], 16 µg/mL (≈ 36.7 µM); with Escherichia coli [6] it was below 0.12 µg/mL. In addition, the MIC in the test on Acinetobacter baumannii [7] was 64 µg/mL (≈ 147 µM).

In the case of `C[C@@H](O)[C@H]1C(=O)N2C(C(=O)O)=C(S[C@@H]3CN[C@H](C(=O)N(C)C)C3)[C@H](C)[C@H]12` [MEROPENEM], the MIC stood at 16 µg/mL (≈ 41.7 µM) in the test on Acinetobacter baumannii [1]; 32 µg/mL (≈ 83.4 µM) in the test on Acinetobacter baumannii [2]; 0.25 µg/mL (≈ 0.652 µM) in the test on Acinetobacter baumannii [8]; 16 µg/mL (≈ 41.7 µM) in the test on Acinetobacter baumannii [4]; 0.5 µg/mL (≈ 1.3 µM) with Acinetobacter baumannii [9]; 16 µg/mL (≈ 41.7 µM) with Acinetobacter baumannii [5]. Further, the figures for the MIC with Escherichia coli [6] and in the test on Acinetobacter baumannii [7] were below 0.25 µg/mL and 0.5 µg/mL (≈ 1.3 µM), respectively.

Regarding `C[C@@H](O)[C@H]1C(=O)N2C(C(=O)O)=C(SCCNC=N)C[C@H]12` [IMIPENEM ANHYDROUS], the MIC with Acinetobacter baumannii [1] was 64 µg/mL (≈ 214 µM); in the test on Acinetobacter baumannii [2] it was 32 µg/mL (≈ 107 µM); against Escherichia coli [3], 2 µg/mL (≈ 6.68 µM); with Escherichia coli [10], 0.25 µg/mL (≈ 0.835 µM); in the test on Acinetobacter baumannii [8], 0.25 µg/mL (≈ 0.835 µM); against Acinetobacter baumannii [4], 32 µg/mL (≈ 107 µM). Moreover, the MIC came to 1 µg/mL (≈ 3.34 µM) in the test with Acinetobacter baumannii [9], 64 µg/mL (≈ 214 µM) against Acinetobacter baumannii [5], 0.25 µg/mL (≈ 0.835 µM) in the test on Escherichia coli [6] and 0.5 µg/mL (≈ 1.67 µM) in the test with Acinetobacter baumannii [7].

As to `CO/N=C(\C(=O)N[C@@H]1C(=O)N2C(C(=O)O)=C(COC(C)=O)CS[C@H]12)c1csc(N)n1` [CEFOTAXIME], the MIC in the test with Acinetobacter baumannii [1] is 64 µg/mL (≈ 141 µM); with Acinetobacter baumannii [2], 16 µg/mL (≈ 35.1 µM); against Acinetobacter baumannii [8], 8 µg/mL (≈ 17.6 µM); in the test on Acinetobacter baumannii [4] it was 8 µg/mL (≈ 17.6 µM); in the test with Acinetobacter baumannii [5], 8 µg/mL (≈ 17.6 µM); against Escherichia coli [6], below 0.12 µg/mL. The compound also came in with an MIC with Acinetobacter baumannii [7] of 16 µg/mL (≈ 35.1 µM).

Take `Cc1nnc(SCC2=C(C(=O)O)N3C(=O)[C@@H](NC(=O)Cn4cnnn4)[C@H]3SC2)s1` [CEFAZOLIN]: the minimum inhibitory concentration (MIC) against Acinetobacter baumannii [1] is above 128 µg/mL; in the test with Escherichia coli [3] it was 8 µg/mL (≈ 17.6 µM); with Acinetobacter baumannii [8], above 128 µg/mL; in the test with Escherichia coli [6] it was 4 µg/mL (≈ 8.8 µM); against Acinetobacter baumannii [7] it was above 128 µg/mL.

Take `CC1(C)S[C@@H]2[C@H](NC(=O)[C@H](N)c3ccc(O)cc3)C(=O)N2[C@H]1C(=O)O` [AMOXICILLIN]: the MIC in the test with Acinetobacter baumannii [1] is above 256 µg/mL; in the test with Escherichia coli [3], above 256 µg/mL; with Escherichia coli [10], above 256 µg/mL; against Acinetobacter baumannii [8], 32 µg/mL (≈ 87.6 µM); with Acinetobacter baumannii [4] it was above 256 µg/mL; in the test on Acinetobacter baumannii [9], above 256 µg/mL. Further, the MIC is above 256 µg/mL in the test on Acinetobacter baumannii [5], 8 µg/mL (≈ 21.9 µM) against Escherichia coli [6] and above 256 µg/mL against Acinetobacter baumannii [7].

As to `CO/N=C(\C(=O)N[C@@H]1C(=O)N2C(C(=O)O)=C(COC(N)=O)CS[C@H]12)c1ccco1` [CEFUROXIME], the MIC was above 128 µg/mL with Acinetobacter baumannii [1]; 4 µg/mL (≈ 9.43 µM) in the test with Escherichia coli [3]; 32 µg/mL (≈ 75.4 µM) in the test with Acinetobacter baumannii [8]; 32 µg/mL (≈ 75.4 µM) with Acinetobacter baumannii [4]; 32 µg/mL (≈ 75.4 µM) in the test on Acinetobacter baumannii [5]; 4 µg/mL (≈ 9.43 µM) against Escherichia coli [6]. Moreover, in the test on Acinetobacter baumannii [7], the minimum inhibitory concentration (MIC) was above 128 µg/mL.

Turning to `CC(C)(O/N=C(\C(=O)N[C@@H]1C(=O)N2C(C(=O)[O-])=C(C[n+]3ccccc3)CS[C@H]12)c1csc(N)n1)C(=O)O` [CEFTAZIDIME], the MIC in the test with Acinetobacter baumannii [1] is 128 µg/mL (≈ 234 µM); in the test on Acinetobacter baumannii [2] it was 8 µg/mL (≈ 14.6 µM); with Escherichia coli [3], below 0.12 µg/mL; with Acinetobacter baumannii [8], 4 µg/mL (≈ 7.32 µM); against Acinetobacter baumannii [4], 4 µg/mL (≈ 7.32 µM); with Acinetobacter baumannii [5] it was 4 µg/mL (≈ 7.32 µM). Also, the MIC is below 0.12 µg/mL with Escherichia coli [6] and 8 µg/mL (≈ 14.6 µM) with Acinetobacter baumannii [7].

Turning to `CC1(C)S[C@@H]2[C@H](NC(=O)[C@H](C(=O)O)c3ccsc3)C(=O)N2[C@H]1C(=O)O` [TICARCILLIN], the MIC was above 1020 µg/mL against Acinetobacter baumannii [1]; above 1020 µg/mL with Acinetobacter baumannii [2]; above 1020 µg/mL in the test on Escherichia coli [3]; 256 µg/mL (≈ 666 µM) against Escherichia coli [10]; 16 µg/mL (≈ 41.6 µM) against Acinetobacter baumannii [8]; above 1020 µg/mL against Acinetobacter baumannii [4]. The MIC in the test with Acinetobacter baumannii [9] is 256 µg/mL (≈ 666 µM); in the test on Acinetobacter baumannii [5] it was above 1020 µg/mL; against Escherichia coli [6] it was 8 µg/mL (≈ 20.8 µM); with Acinetobacter baumannii [7], 8 µg/mL (≈ 20.8 µM).
